STAT3 act: IL-6 driven STAT3 reporter potentiators, primary screen, U3A cells, luciferase, luminescence, MLSCN library; IL-6 STAT3-luciferase reporter; 100% = signal with IL-6 EC80 alone; activation (% of control), % at 5.6 µM; 190,000 tested, 0.91% active;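 active = activation above the screen-wide mean of compound activation plus 3 SD, cut at about 130% in these data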;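 also: 0% = background luminescence of wells with medium and substrate only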
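Material: STAT3-luciferase reporter U3A cells; Probe or stimulus: IL-6 (33 ng/mL); Incubation: compound pre-incubation 1 h before IL-6, then 6 h stimulation at 37 °C; Technique: luminescence from STAT3-driven luciferase reporter; Evaluation: % activation versus median of IL-6-stimulated wells; Controls: IL-6-only high control.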
STAT1 inh: STAT1 signaling inhibitors, primary screen, cell-based, HTS, luciferase reporter; NIH 3T3 STAT1-luciferase reporter, IFN-gamma, luminescence; inhibition, % at 5.5 µM; 200,000 tested, 0.35% active; AID 920, 2007;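 active = inhibition above a set limit, the mean inhibition across all tested compounds plus 3 SD, cut at about 34% in these data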;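 also: 0% = IFN-gamma with DMSO and 100% = IFN-gamma with 300 µM nifuroxazide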
STAT3 inh: IL-6 driven STAT3 reporter inhibitors, primary screen, U3A cells, luciferase, luminescence, MLSCN library; AID 862, 2007; inhibition, % at 5.5 µM; IL-6 STAT3-luciferase reporter; host cell line lacks STAT1; 190,000 tested, 0.89% active;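 active = inhibition above the mean inhibition across all screened compounds plus 3 SD, cut at about 44% in these data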;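 also: 0% = DMSO only wells and 100% = 100 µM nifuroxazide control wells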
STAT1 activator: STAT1 signaling activators, primary screen, cell-based, HTS, luciferase reporter; NIH 3T3 STAT1-luciferase reporter, IFN-gamma, luminescence; 100% = IFN-gamma alone, no compound; activation (% of control), % at 5.5 µM; 200,000 tested, 2.6% active; AID 932, 2007;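 active = activation above the screen-wide mean activation plus 3 SD, cut at about 130% in these data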;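 also: raw ratio to IFN-gamma control signal so 100% means no change and 0% no light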
Starred values were filed as active, the others as inactive. A selection: hits, their analogues and other compounds. The true share with any hit is near 4.3%.

SMILES | STAT3 act | STAT1 inh | STAT3 inh | STAT1 activator
CN(C(=O)c1cc2sccc2n1C)C1CCCCC1 | 101 | -46 | 3 | 142*
N/C(=N\OC(=O)c1cccc2ccccc12)c1cccnc1 | 136* | -33 | -39 | 128
CCc1ccc(NC(=O)c2cc(CC(C)C)on2)cc1 | 106 | -28 | -7 | 127
c1ccc(-c2noc(CC3CCCCC3)n2)cc1 | 98 | -40 | 10 | 136*
CC(=O)Nc1ccc2c(c1)OCCOCCOc1cc(NC(C)=O)ccc1OCCOCCOCCO2 | 93 | -2 | 16 | 101
CC(=O)Nc1cccc(-c2nc3ccccc3[nH]2)c1 | 94 | -7 | 15 | 107
Cc1occc1C(=O)NNC(=O)c1ccccc1C(=O)O | 110 | -51 | -7 | 146*
Cc1ccc(/C=N/NC(=O)c2ccoc2C)s1 | 109 | -44 | -10 | 139*
O=[N+]([O-])c1ccc(Oc2ccc(S(=O)(=O)N3CCCCC3)cc2)cc1 | 104 | 6 | -7 | 94
Cc1nn(-c2ccccc2)c(Cl)c1CN(C(=O)CCl)c1cccc2ccccc12 | 105 | 6 | -8 | 95
COc1cc(CNc2ccc(N3CCCC3)cc2)ccc1OCc1ccccc1F | 127 | -28 | -36 | 125
CC(=O)Nc1nc2cc3c(cc2s1)OCO3 | 97 | -16 | 12 | 115
CCOC(=O)c1cc(C(=O)Nc2ccc(C)c(F)c2)nn1C | 116 | -40 | -18 | 135*
COc1ccc(C)cc1-n1nnnc1SC/C(O)=C(\C#N)c1nc2ccccc2[nH]1 | 112 | 6 | -10 | 94
Cn1c(C(=O)NC2CCCCC2)cc2sccc21 | 90 | -40 | 14 | 137*
Oc1[nH]c2ccccc2c1N=Nc1ccc(F)cc1 | 119 | -50 | -27 | 144*
Cc1cc(C)c2c(N)c3cccc(C)c3nc2n1 | 120 | -53 | -16 | 148*
NC(=O)CSc1nnc(Cc2ccc3c(c2)OCO3)o1 | 102 | 1 | 2 | 99
CC(=O)NC(=S)Nc1sc2c(c1C(N)=O)CCC(C)C2 (centres undefined) | 98 | -37 | 5 | 132*
CN(C)c1ccc(C(=S)NC2CCCCC2)cc1 | 114 | -36 | -11 | 132*
Cc1ccc(OCCCSc2ncccn2)cc1C | 113 | -37 | -14 | 135*
Cc1nc(Nc2nc(=O)c3ccccc3n2C)nc2c(C)cccc12 | 142* | 1 | -40 | 99
COC(=O)c1ccc(OC(C)C(=O)c2ccc(C)cc2)cc1 (centres undefined) | 99 | 6 | 4 | 94
COC(=O)c1ccccc1NC(=O)CSc1nc2cccnc2n1C | 102 | 5 | 0 | 94
Cc1cc(-c2nnc3n2N=C(c2ccc(-c4ccccc4)cc2)CS3)n[nH]1 | 91 | 3 | 13 | 97
SMILES | STAT3 act | STAT1 inh | STAT3 inh | STAT1 activator
Cc1ccc(Nc2nc(COC(=O)COc3ccc(C=O)cc3)cs2)cc1 | 102 | -35 | -3 | 131*
O=C(Nc1cccc2nsnc12)c1ccc2c(c1)OCCO2 | 100 | -35 | 3 | 132*
CCN(Cc1ccccc1)c1ccc(/C=N/NS(=O)(=O)c2ccc(C)c([N+](=O)[O-])c2)cc1 | 103 | -1 | 0 | 101
CCOC(=O)CN1C(=O)S/C(=C/C=C/c2ccc(N(C)C)cc2)C1=O | 90 | -22 | 15 | 120
COCC(=O)n1nc(-c2ccccc2)nc1NCc1ccccc1 | 104 | -40 | -5 | 137*
COc1ccc(CCN=C(C)C2=C(O)C(c3ccccc3)OC2=O)cc1OC (centres undefined) | 100 | 3 | 7 | 97
O=c1oc(-c2cccnc2)nc2ccccc12 | 101 | 3 | 0 | 98
CCC(=O)NC(=S)Nc1ccc(-c2nc3ccc(C)cc3s2)cc1 | 106 | -25 | -5 | 122
COc1ccc(-c2cc(=Nc3c(C)n(C)n(-c4ccccc4)c3=O)c3ccccc3o2)cc1 | 89 | -44 | 13 | 142*
Cn1c(=O)n(C)c2cc(/C=N/NC(=O)c3ccncc3)ccc21 | 96 | 4 | 7 | 95
Cc1ccc(C)c(OCc2nc3ccc(S(=O)(=O)Nc4c(C)n(C)n(-c5ccccc5)c4=O)cc3[nH]2)c1 | 107 | 2 | -7 | 96
CCC(=O)Nc1ccc(C(=O)OCc2ccccc2)cc1 | 98 | -35 | 4 | 132*
CCC1(c2ccc(F)cc2)NC(=O)N(CC(=O)Nc2ccc(C)c(S(=O)(=O)N3CCOCC3)c2)C1=O (centres undefined) | 102 | 2 | -2 | 99
Cc1ccc(OCC(=O)Nc2cccc(-c3nnc(-c4ccccc4)o3)c2)cc1 | 88 | -44 | 20 | 143*
Cc1cccc2nc(=S)n(C(=O)c3ccco3)n12 | 134* | -106 | -32 | 197*
O=C(N/N=C/c1ccccc1Cl)c1[nH]c2ccc(Br)cc2c1-c1ccccc1 | 135* | -4 | -40 | 104
Cn1cc(CNCc2ccccc2OCC(O)CN2CCc3ccccc3C2)cn1 (centres undefined) | 105 | 3 | 0 | 96
CC1(C)CC(=NNC(=O)c2n[nH]c3c2CCC3)CC(C)(C)N1 | 98 | -2 | 9 | 102
COc1cc(/C=N/N=C(\N)c2nonc2N)ccc1O | 89 | -34 | 19 | 130*
Cc1ccc(S(=O)(=O)N(CC(=O)Nc2ccccc2C(=O)O)c2ccccc2)cc1 | 100 | -9 | 2 | 107
O=C(NCc1ccco1)Nc1ccc(Br)cc1Cl | 82 | -36 | 24 | 133*
Cc1ccsc1CNC1C2CC3CC(C2)CC1C3 (centres undefined) | 103 | 4 | 4 | 94
CCCn1cnc2cc(NC(=O)c3cccs3)ccc21 | 109 | -45 | -5 | 138*
COC(=O)CSc1nc(-c2cccs2)ccc1C#N | 108 | -37 | -4 | 133*
Cc1ccc(NC(=O)c2c(Cl)nc3ccccn23)cc1 | 122 | -44 | -18 | 139*
SMILES | STAT3 act | STAT1 inh | STAT3 inh | STAT1 activator
COCCn1cnc2c1c(=O)n(CC(=O)OCC#N)c(=O)n2Cc1ccccc1 | 106 | 8 | -2 | 93
CCN(c1ccccc1)S(=O)(=O)c1ccc(C(=O)Oc2ccc(C(C)=O)cc2)cc1 | 104 | 5 | -7 | 96
COc1cccc(/C=N/Nc2nn3cnnc3c3ccccc23)c1 | 78 | 10 | 32 | 91
Cc1ccc(Nc2nc(-c3c(C)nc4ncccn34)cs2)cc1 | 92 | 8 | 19 | 92
Cc1cccc(NC(=O)c2c(O)c3cccc4c3n(c2=O)CCC4)n1 | 107 | 4 | -4 | 96
N#Cc1c(NC(=O)c2cnccn2)sc2c1CCCC2 | 103 | -45 | -4 | 140*
Cc1cccc(NC(=O)c2sc(Cl)nc2C)c1C | 93 | -3 | 9 | 102

Assay outcomes as filed in PubChem.
